Measured values gathered from unrelated publications.
Each line is one published result; the experiments were not run side by side.
MET Y1235D: Hepatocyte growth factor receptor (MET, Homo sapiens, UniProt P08581, Y1235D)
MET: Hepatocyte growth factor receptor (MET, Homo sapiens, UniProt P08581)
MET M1250T: Hepatocyte growth factor receptor (MET, Homo sapiens, UniProt P08581, M1250T)

| SMILES | target | read-out | method | tested at | remaining binding |
| --- | --- | --- | --- | --- | --- |
| FC(F)(F)c1ccc2c(c1)nc(-c1cccnc1)n2C1CC1 | MET Y1235D | cell-free assay | competition with immobilised ligand | 1 µM | 100% |
| c1cncc(-c2cccc(Nc3nccc(NC4CCCCC4)n3)c2)c1 | MET | binding | competition with immobilised ligand | 10 µM | 43% |
| CC1CCCN1c1nccc(-c2cnn3ncccc23)n1 (stereo not drawn) | MET Y1235D | binding |  | 1 µM | 100% |
| COc1cnc(Nc2cccc(S(N)(=O)=O)c2)nc1N1CCN(c2ccccc2)CC1 | MET | binding | competition with immobilised ligand | 1 µM | 100% |
| N[C@@H]1CCN(c2nccc(-c3cnn4ncccc34)n2)C1 | MET | binding |  | 1 µM | 60% |
| O=C(NCCCC1CCCCC1)c1ccc(CNC(=O)c2cnn(-c3ccccc3)c2C(F)(F)F)cc1 | MET Y1235D | cell-free assay | competition with immobilised ligand | 0.1 µM | 100% |
| O=C(NCCCN1CCOCC1)c1ccc(Nc2nccc(-c3cc4ccccc4s3)n2)cc1 | MET Y1235D | binding | competition with immobilised ligand | 1 µM | 100% |
| Nc1ncc2c(n1)-c1c([nH]c3ccc(C#CC4CC4)cc13)CCCC2 | MET Y1235D | binding | competition with immobilised ligand | 1 µM | 92% |
| CCN1CCN(Cc2ccc(C(=O)Nc3ccc(C)c(Oc4ccc5c(c4)CC(=O)N5)c3)cc2C(F)(F)F)CC1 | MET Y1235D | binding | competition with immobilised ligand | 1 µM | 100% |
| CN(C)c1nccc(-c2cnc3ncccn23)n1 | MET M1250T | binding |  | 1 µM | 91% |
| Cn1cc(Cl)c2c(Oc3c(F)cc(Nc4cc(Cl)nc(N)n4)cc3F)ccnc21 | MET Y1235D | cell-free assay | competition with immobilised ligand | 0.1 µM | 91% |
| CN(C)c1nccc(-c2cnn3ncccc23)n1 | MET | binding |  | 1 µM | 89% |
| COc1cnc(Nc2cccc(S(N)(=O)=O)c2)nc1N1CCN(c2ccccc2)C(=O)C1 | MET Y1235D | binding | competition with immobilised ligand | 1 µM | 100% |
| FC(F)(F)Oc1cccc(-c2cnc3ccc(-c4ccncc4)nn23)c1 | MET | cell-free assay | competition with immobilised ligand | 5 µM | 63% |
| O=C(NCC1CCOCC1)c1n[nH]cc1NC(=O)c1c(F)cccc1F | MET M1250T | binding | competition with immobilised ligand | 1 µM | 90% |
| C[C@@H]1CN(c2ccc3ncc(-c4ccc5[nH]nc(C6CC6)c5c4)n3n2)C[C@H](C)O1 | MET | binding | competition with immobilised ligand | 50 nM | 89% |
| c1cnn2ncc(-c3ccnc(N4CCC45COC5)n3)c2c1 | MET M1250T | binding |  | 1 µM | 41% |

| SMILES | target | read-out | method | tested at | remaining binding |
| --- | --- | --- | --- | --- | --- |
| O=C(Nc1c[nH]nc1C(=O)NC1CCNCC1)c1cc(F)cc(F)c1 | MET Y1235D | binding | competition with immobilised ligand | 1 µM | 100% |
| CN1CCN(c2ccc(Nc3nccc(-c4ccccc4)n3)cc2C(F)(F)F)CC1 | MET M1250T | binding |  | 10 µM | 24% |
| O=C(c1ccc(Nc2nccc(-c3cc4ccccc4s3)n2)cc1)N1CCC(N2CCCC2)CC1 | MET | binding | competition with immobilised ligand | 1 µM | 69% |
| CN(C)C(=O)Cn1cc(-c2nc([C@@](C)(c3ccc(-c4cnc(N)nc4)cc3)C3CC3)no2)cn1 | MET M1250T | cell-free assay | competition with immobilised ligand | 1 µM | 93% |
| O=C(NCCCN1CCOCC1)c1ccc(Nc2ncc(Cl)c(-c3ccc(Cl)s3)n2)cc1 | MET Y1235D | binding | competition with immobilised ligand | 1 µM | 99% |
| CN(C)C(=O)Cn1cc(-c2nc(C3(c4ccc(-c5cnc(N)nc5)cc4)CC3)no2)cn1 | MET M1250T | cell-free assay | competition with immobilised ligand | 1 µM | 100% |
| COc1ccnn2ncc(-c3ccnc(N(C)C)n3)c12 | MET Y1235D | binding |  | 1 µM | 94% |
| CO[C@@H](C)c1c(Nc2ccc([C@@H](N(C)C(=O)C3CCS(=O)(=O)CC3)C(F)(F)F)cc2)cnc2cc(Cl)nn12 | MET M1250T | cell-free assay | competition with immobilised ligand | 1 µM | 100% |
| O=C(c1ccc(Nc2ncc(Cl)c(-c3ccc(Cl)s3)n2)cc1)N1CCC(N2CCCC2)CC1 | MET Y1235D | binding | competition with immobilised ligand | 1 µM | 51% |
| COc1ncc2cc3ccccc3nc2c1C#N | MET M1250T | cell-free assay | competition with immobilised ligand | 5 µM | 100% |
| Cc1cnc(Nc2ccc(C(=O)N3CCC(N4CCCC4)CC3)cc2)nc1-c1cc2ccccc2s1 | MET M1250T | binding | competition with immobilised ligand | 1 µM | 31% |
| C[C@@H]1CCN(c2nccc(-c3cnn4ncccc34)n2)C1 | MET Y1235D | binding |  | 1 µM | 79% |
| CC(=O)N1CCC(c2ccc(C(=O)NC3=NCCN3)cc2C(F)(F)F)CC1 | MET M1250T | cell-free assay | competition with immobilised ligand | 1 µM | 84% |
| CNC(=O)[C@@H]1CC[C@@H](n2c(-c3ccc4cnccc4c3)nc3ccc(C(=O)NCc4cccc(C(N)=O)c4)cc32)C1 | MET Y1235D | binding | competition with immobilised ligand | 1 µM | 92% |
| O=C(c1ccc(Nc2ncc(Cl)c(-c3cc4ccccc4s3)n2)cc1)N1CCC(N2CCCC2)CC1 | MET M1250T | binding | competition with immobilised ligand | 1 µM | 31% |
| CC1=C(C#N)[C@@H](c2ccc3[nH]nc(C)c3c2)C(C#N)=C(c2ccc(Cl)cc2)N1 | MET | cell-free assay | competition with immobilised ligand | 1 µM | 17.2% |
